ChEMBL document CHEMBL1122051 (J Med Chem, 1982)

Tests used:
[1] = test system: L5178Y; assay: Inhibitory activity against murine tumor cells (L5178Y/S); format: functional, Mus musculus
In short: (§1)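 L5178Y murine leukemia cells, MTX-sensitive (S) and MTX-resistant (R), kept in log-phase growth at 37 °C in RPMI-1640 with 10% fetal calf serum and 1% penicillin-streptomycin. Doubling times were 11-12 h (S) and 15-18 h (R). Cells seeded at 4.0-6.0 × 10^4 cells/mL, duplicate wells, at least six concentrations, final DMSO <2%. Untreated and DMSO controls included; cells counted by Coulter counter.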

[2] = test system: L5178Y; assay: Inhibitory activity against murine tumor cells (L5178Y/R); format: functional, Mus musculus; in short: as §1
[3] = test system: L5178Y; assay: Inhibitory action against murine tumor cells (L5178Y/S); format: functional, Mus musculus; in short: as §1
[4] = test system: L5178Y; assay: Inhibitory action against murine tumor cells (L5178Y/R); format: functional, Mus musculus; in short: as §1
[5] = Partition coefficient (logP); format: physicochemical; details: octanol/water
In short: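 Octanol/water partitioning. The protonated form was partitioned between octanol and 0.1 N HCl. The neutral form was partitioned between octanol and 0.1 N NaOH.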

SMILES	Log 1/C [1]	Log 1/C [2]	Log 1/C [3]	Log 1/C [4]	logP [5]
Nc1ncc(Cc2cccc(Br)c2)c(N)n1	5.52	4.12			
CC(=O)Nc1ccc(Cc2cnc(N)nc2N)cc1[N+](=O)[O-]	5.11	3.2			
COc1cccc(Cc2cnc(N)nc2N)c1	5.06	3.63			
COc1ccc(Cc2cnc(N)nc2N)cc1	5.1	3.52			
CC(=O)Nc1ccc(Cc2cnc(N)nc2N)cc1	5.12	3.23			
Nc1ncc(Cc2ccc(Br)cc2)c(N)n1	5.38	3.98			
CN(C)c1ccc(Cc2cnc(N)nc2N)cc1	4.95	4.02			
Cc1cccc(Cc2cnc(N)nc2N)c1	5.5	4.15			
Nc1ncc(Cc2ccc([N+](=O)[O-])cc2)c(N)n1	5.18	3.67			
Nc1ccc(Cc2cnc(N)nc2N)cc1	4.65	3.58			
Nc1ncc(Cc2ccc(OC(F)(F)F)cc2)c(N)n1	5.24	4.46			
Nc1ncc(Cc2cccc(F)c2)c(N)n1	5.27	3.61			
Nc1ncc(Cc2ccc(F)cc2)c(N)n1	5.48	3.9			
Nc1ncc(Cc2cccc(C(F)(F)F)c2)c(N)n1	5.63	4.37			
Nc1ncc(Cc2ccccc2)c(N)n1	5.24	3.88			
Nc1ncc(Cc2cccc(OCc3ccccc3)c2)c(N)n1	5.91	4.7			
COc1ccc(Cc2cnc(N)nc2N)cc1C(F)(F)F	5.85	4.39			
Nc1ncc(Cc2ccc(O)c(O)c2)c(N)n1	5.06	4.94			
Nc1ncc(Cc2ccc(Cl)cc2)c(N)n1	5.37	4.56			
CCCCOCc1cccc(Cc2cnc(N)nc2N)c1	5.74	3.93			
CCCCCCCOc1cccc(Cc2cnc(N)nc2N)c1	5.1	4.61			
COc1cc(Cc2cnc(N)nc2N)cc(OC)c1	5.47	3.83			

SMILES	Log 1/C [1]	Log 1/C [2]	Log 1/C [3]	Log 1/C [4]	logP [5]
Nc1ncc(Cc2cccc(I)c2)c(N)n1	5.86	4.36			
Nc1ncc(Cc2cccc(O)c2)c(N)n1	4.89	3.09			
CCCCCCCOc1ccc(Cc2cnc(N)nc2N)cc1	5.13	5.67			
NC(=O)COc1cccc(Cc2cnc(N)nc2N)c1			4.91	3.14	
CCCCCCCCOc1cccc(Cc2cnc(N)nc2N)c1	5.12	4.92			
COCCOc1cccc(Cc2cnc(N)nc2N)c1	5.2	3.7			
COCCOc1ccc(Cc2cnc(N)nc2N)cc1OCCOC	5.06	3.28			
COCc1cccc(Cc2cnc(N)nc2N)c1	5.28	3.65			
CCCCCCOc1cccc(Cc2cnc(N)nc2N)c1	5.3	5.16			
Nc1ncc(Cc2cc(CO)cc(CO)c2)c(N)n1	3.79	2.49			
CCCCCCOc1ccc(Cc2cnc(N)nc2N)cc1	5.47	5.48			
CCCCOc1cccc(Cc2cnc(N)nc2N)c1	5.74	4.99			
Nc1ncc(Cc2cccc(CO)c2)c(N)n1	4.97	2.98			
CCCCOc1ccc(Cc2cnc(N)nc2N)cc1	5.37	4.83			
CC1(C)N=C(N)N=C(N)N1c1ccc(CCCCc2ccc(S(=O)(=O)F)cc2Cl)c(Cl)c1					2.4
Cc1ccc(Cc2cnc(N)nc2N)cc1	5.26	4.21			
Nc1ncc(Cc2cccc(Cl)c2)c(N)n1	5.39	3.85			
COCCOc1ccc(Cc2cnc(N)nc2N)cc1	4.77	3.08			
CS(=O)(=O)Oc1cccc(Cc2cnc(N)nc2N)c1			5.28	3.34	
COc1ccc(Cc2cnc(N)nc2N)cc1OC [DIAVERIDINE]	5.41	3.54			
COCCOc1c(OC)cc(Cc2cnc(N)nc2N)cc1OC [TETROXOPRIM]	4.2	3.16			
